Data published in ChEMBL document CHEMBL5260808, “Design of Phthalazinone Amide Histamine H1 Receptor Antagonists for Use in Rhinitis” (ACS Med Chem Lett, 2017).
Active and inactive are the calls of the source. The calls are words filed in the database; no cut-off is given here.

Key:
[1] = Bioavailability in human; format: ADME, organism-based; conditions: in vivo
[2] = Distribution coefficient, log D of compound in n-octanol and phosphate buffered saline at pH 7.4 by HPLC analysis; format: physicochemical
[3] = target: T1, Histamine H1 receptor (Homo sapiens, UniProt P35367); experiment: Antagonist potency at human H1 receptor; conditions: read-out: pA2 (converted)
[4] = target: T1, Histamine H1 receptor; experiment: Antagonist activity against recombinant human H1 receptor expressed in CHO cells incubated for 30 mins by FLIPR analysis; format: cell-based
[5] = target: T2, Alpha-1A adrenergic receptor (Homo sapiens, UniProt P35348); experiment: Antagonist activity against recombinant human adrenergic alpha1A receptor expressed in Rat1 cells incubated for 30 mins by FLIPR analysis; format: cell-based
T2 sequence (P35348 whole entry): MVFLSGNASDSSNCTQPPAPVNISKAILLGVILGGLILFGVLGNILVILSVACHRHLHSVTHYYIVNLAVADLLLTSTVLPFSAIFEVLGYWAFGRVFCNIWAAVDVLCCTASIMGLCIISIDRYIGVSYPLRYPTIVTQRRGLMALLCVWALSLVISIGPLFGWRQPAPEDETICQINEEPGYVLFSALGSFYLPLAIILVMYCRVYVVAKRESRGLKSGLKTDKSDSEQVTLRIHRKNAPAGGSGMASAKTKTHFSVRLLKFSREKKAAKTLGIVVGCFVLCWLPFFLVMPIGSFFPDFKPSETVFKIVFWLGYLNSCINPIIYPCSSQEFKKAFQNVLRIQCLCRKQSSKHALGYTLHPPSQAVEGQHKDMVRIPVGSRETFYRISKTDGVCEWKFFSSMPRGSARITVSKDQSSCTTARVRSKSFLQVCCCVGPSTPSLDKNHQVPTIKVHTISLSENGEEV
Method in brief: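 Human α1A or α1B adrenoceptor in fibroblast cells. Plate-based calcium imaging.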

[6] = target: T3, Alpha-1B adrenergic receptor (Homo sapiens, UniProt P35368); experiment: Antagonist activity against recombinant human adrenergic alpha1B receptor expressed in CHO cells incubated for 30 mins by FLIPR analysis; format: cell-based
T3 sequence (P35368 whole entry): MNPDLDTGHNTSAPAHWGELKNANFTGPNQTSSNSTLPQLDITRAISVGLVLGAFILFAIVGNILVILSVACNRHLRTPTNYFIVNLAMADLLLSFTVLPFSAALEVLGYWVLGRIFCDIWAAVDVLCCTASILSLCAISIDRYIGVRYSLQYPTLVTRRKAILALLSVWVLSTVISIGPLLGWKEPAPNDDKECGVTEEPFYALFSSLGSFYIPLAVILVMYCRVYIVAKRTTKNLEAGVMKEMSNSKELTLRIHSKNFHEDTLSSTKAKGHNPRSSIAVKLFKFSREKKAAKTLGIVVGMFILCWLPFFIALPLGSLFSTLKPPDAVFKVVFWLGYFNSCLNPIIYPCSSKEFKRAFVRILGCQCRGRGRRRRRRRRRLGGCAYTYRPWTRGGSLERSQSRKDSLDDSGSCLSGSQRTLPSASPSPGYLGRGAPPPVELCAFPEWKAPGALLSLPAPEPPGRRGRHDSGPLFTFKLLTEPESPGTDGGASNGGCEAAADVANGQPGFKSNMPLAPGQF

[7] = target: Voltage-gated inwardly rectifying potassium channel KCNH2 (Homo sapiens, UniProt Q12809); experiment: Displacement of [3H]dofetilide from human ERG expressed in CHO-K1 cell membrane measured after 45 mins by topcount scintillation counting method; format: toxicity, cell membranes
[8] = test system: Cavia porcellus; experiment: Antihistamine activity against conscious unrestrained ovalbumin and aluminum hydroxide sensitized guinea pigs assessed as inhibition of histamine-induced nasal congestion by measuring time duration of action at 1 mg/ml, intranasal measured after 1 to 24 hrs; format: functional; conditions: time 1-24 hrs
Method in brief: (§1)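 Guinea pigs dosed intranasally with a 1 mg/mL solution (25 μL/nostril). Bilateral histamine challenge (15 or 10 mM, 25 μL/nostril, light isoflurane anesthesia) given 1 and 24 h after dosing. […] Comparison with vehicle-pretreated/histamine-challenged controls; mean ± SEM, n = 16–27 per group; p < 0.05.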

[9] = Drug metabolism in human hepatocytes assessed as metabolite formation at 10 uM measured after 3 hrs by LC-MS/MS analysis; format: ADME, cell-based, Hepatocyte
Method in brief: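 Cryopreserved human hepatocytes incubated with compound (10 μM initial) for 3 h. Metabolites detected and profiled by LC–MS/MS.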

[10] = Drug metabolism in monkey intestinal microsomes assessed as rate of metabolism; format: ADME, Macaca mulatta, Intestine; conditions: rhesus monkey
Method in brief: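 Intestinal microsomes from monkey; in vitro rate of metabolism given in mL/min/g.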

[11] = Drug metabolism in dog liver microsomes assessed as rate of metabolism; format: ADME, Canis lupus familiaris
[12] = Drug metabolism in human liver microsomes assessed as rate of metabolism; format: ADME
[13] = Drug metabolism in rat liver microsomes assessed as rate of metabolism; format: ADME
[14] = Drug metabolism in mouse liver microsomes assessed as rate of metabolism; format: ADME
[15] = Drug absorption into hepatic portal vein of CD Sprague-Dawley rat at 3 mg/kg, po; format: ADME, organism-based; conditions: read-out: Drug absorption
Method in brief: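 Male CD Sprague–Dawley rats dosed orally at 3 mg/kg. Absorption measured into the hepatic portal vein.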

[16] = Oral bioavailability in CD Sprague-Dawley rat at 300 mg/kg; format: ADME, organism-based; conditions: in vivo
Method in brief: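 Male CD Sprague–Dawley rats dosed orally at 300 mg/kg. Vehicle was H2O–PEG200–DMSO (50:45:5). Oral bioavailability determined from blood concentrations.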

[17] = Elimination in iv dosed dog urine; format: ADME, organism-based, Canis lupus familiaris; conditions: read-out: Drug excretion
Method in brief: (§2)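 Beagle dogs dosed iv at 1 mg/kg, or subcutaneously in one dog. Parent compound measured in urine.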

[18] = Elimination in sc dosed dog urine; format: ADME, organism-based, Canis lupus familiaris; conditions: read-out: Drug excretion; method in brief: as §2
[19] = test system: Cavia porcellus; experiment: Antihistamine activity against conscious unrestrained ovalbumin and aluminum hydroxide sensitized guinea pigs assessed as inhibition of histamine-induced nasal congestion at 1 mg/ml, intranasal measured after 1 to 24 hrs relative to control; format: functional, organism-based; conditions: time 1-24 hrs; method in brief: as §1
[20] = target: D(1A) dopamine receptor (Homo sapiens) (UniProt P21728); experiment: Inhibition of human dopamine D1 receptor at 1 uM relative to control
[21] = target: D(2) dopamine receptor (Homo sapiens) (UniProt P14416); experiment: Inhibition of human dopamine D2S receptor at 1 uM relative to control
[22] = target: 5-hydroxytryptamine receptor 2A (Homo sapiens) (UniProt P28223); experiment: Inhibition of human 5-HT2A receptor at 1 uM relative to control
[23] = target: 5-hydroxytryptamine receptor 6 (Homo sapiens) (UniProt P50406); experiment: Inhibition of human 5-HT6 receptor at 1 uM relative to control
[24] = target: 5-hydroxytryptamine receptor 7 (Homo sapiens) (UniProt P34969); experiment: Inhibition of human 5-HT7 receptor at 1 uM relative to control
[25] = Elimination half life in Beagle dog at 2 mg/kg, po and 1 mg/kg, iv; format: ADME, organism-based, Canis lupus familiaris; conditions: in vivo, read-out: beta t1/2 (converted)
Method in brief: (§3)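 Male CD Sprague–Dawley rats and Beagle dogs. Solution in H2O–PEG200–DMSO (50:45:5), given iv at 1 mg/kg, and po at 3 mg/kg (rat) or 2 mg/kg (dog). Vss and elimination half-life derived after iv dosing.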

[26] = Elimination half life in CD Sprague-Dawley rat at 3 mg/kg, po and 1 mg/kg, iv; format: ADME, organism-based; conditions: in vivo, read-out: beta t1/2 (converted); method in brief: as §3
[27] = Volume of distribution at steady state in CD Sprague-Dawley rat at 3 mg/kg, po and 1 mg/kg, iv; format: ADME, organism-based; conditions: in vivo; method in brief: as §3
[28] = Volume of distribution at steady state in Beagle dog at 2 mg/kg, po and 1 mg/kg, iv; format: ADME, organism-based, Canis lupus familiaris; conditions: in vivo; method in brief: as §3
[29] = Drug uptake in rat brain at 1 mg/kg, iv bolus dose; format: ADME, organism-based; conditions: in vivo
Method in brief: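 Rats given a 1 mg/kg intravenous bolus. Brain and blood sampled at 5 min; brain–blood ratio and brain concentration determined, n = 3.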

[30] = Ratio of drug level in rat brain to blood at 1 mg/kg, iv bolus dose measured after 5 mins

Chain of Voltage-gated inwardly rectifying potassium channel KCNH2 (Q12809 whole entry): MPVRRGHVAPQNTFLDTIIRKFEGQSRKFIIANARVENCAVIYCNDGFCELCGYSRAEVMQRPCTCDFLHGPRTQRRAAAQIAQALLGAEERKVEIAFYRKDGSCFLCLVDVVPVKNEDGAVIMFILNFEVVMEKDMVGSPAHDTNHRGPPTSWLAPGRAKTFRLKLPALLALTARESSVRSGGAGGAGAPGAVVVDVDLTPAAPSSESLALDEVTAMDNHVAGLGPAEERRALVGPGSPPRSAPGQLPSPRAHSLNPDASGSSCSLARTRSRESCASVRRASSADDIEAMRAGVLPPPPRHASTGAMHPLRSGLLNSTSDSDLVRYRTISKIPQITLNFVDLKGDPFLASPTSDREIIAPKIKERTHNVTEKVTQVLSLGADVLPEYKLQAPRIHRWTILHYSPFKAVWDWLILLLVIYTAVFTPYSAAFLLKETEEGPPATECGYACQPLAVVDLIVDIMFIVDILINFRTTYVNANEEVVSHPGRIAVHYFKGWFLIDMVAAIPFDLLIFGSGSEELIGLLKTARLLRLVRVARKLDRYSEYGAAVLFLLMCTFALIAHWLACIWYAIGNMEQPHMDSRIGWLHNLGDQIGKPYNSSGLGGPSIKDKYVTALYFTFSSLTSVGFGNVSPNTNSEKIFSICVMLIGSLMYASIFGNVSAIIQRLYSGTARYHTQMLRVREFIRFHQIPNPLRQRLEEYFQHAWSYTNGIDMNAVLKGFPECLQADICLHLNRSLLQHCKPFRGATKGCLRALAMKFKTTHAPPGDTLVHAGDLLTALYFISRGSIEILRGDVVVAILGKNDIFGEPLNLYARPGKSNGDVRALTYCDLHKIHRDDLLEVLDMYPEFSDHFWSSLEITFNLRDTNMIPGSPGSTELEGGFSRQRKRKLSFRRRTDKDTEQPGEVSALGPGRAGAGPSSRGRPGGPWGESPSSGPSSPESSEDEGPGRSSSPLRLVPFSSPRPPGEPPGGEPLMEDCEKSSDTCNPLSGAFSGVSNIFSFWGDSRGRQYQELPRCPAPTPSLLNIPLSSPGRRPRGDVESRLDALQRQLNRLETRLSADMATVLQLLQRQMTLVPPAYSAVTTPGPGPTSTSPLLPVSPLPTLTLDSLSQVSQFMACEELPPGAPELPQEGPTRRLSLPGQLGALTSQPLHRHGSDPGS
T1 sequence (P35367 whole entry): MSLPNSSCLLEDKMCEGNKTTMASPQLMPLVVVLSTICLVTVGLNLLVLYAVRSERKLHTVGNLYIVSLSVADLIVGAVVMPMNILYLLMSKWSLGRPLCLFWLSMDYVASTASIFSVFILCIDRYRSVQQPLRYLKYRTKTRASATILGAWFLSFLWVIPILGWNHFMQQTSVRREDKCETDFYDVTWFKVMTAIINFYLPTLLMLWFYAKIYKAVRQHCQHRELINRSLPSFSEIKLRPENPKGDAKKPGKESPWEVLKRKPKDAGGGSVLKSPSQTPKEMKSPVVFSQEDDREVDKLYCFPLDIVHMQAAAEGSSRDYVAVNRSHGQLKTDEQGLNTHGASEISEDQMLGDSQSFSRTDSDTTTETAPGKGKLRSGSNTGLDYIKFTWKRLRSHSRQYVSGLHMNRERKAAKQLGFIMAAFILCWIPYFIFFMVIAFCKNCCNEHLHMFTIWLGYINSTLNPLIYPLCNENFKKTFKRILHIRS
Chain of 5-hydroxytryptamine receptor 2A (Homo sapiens) (P28223 whole entry): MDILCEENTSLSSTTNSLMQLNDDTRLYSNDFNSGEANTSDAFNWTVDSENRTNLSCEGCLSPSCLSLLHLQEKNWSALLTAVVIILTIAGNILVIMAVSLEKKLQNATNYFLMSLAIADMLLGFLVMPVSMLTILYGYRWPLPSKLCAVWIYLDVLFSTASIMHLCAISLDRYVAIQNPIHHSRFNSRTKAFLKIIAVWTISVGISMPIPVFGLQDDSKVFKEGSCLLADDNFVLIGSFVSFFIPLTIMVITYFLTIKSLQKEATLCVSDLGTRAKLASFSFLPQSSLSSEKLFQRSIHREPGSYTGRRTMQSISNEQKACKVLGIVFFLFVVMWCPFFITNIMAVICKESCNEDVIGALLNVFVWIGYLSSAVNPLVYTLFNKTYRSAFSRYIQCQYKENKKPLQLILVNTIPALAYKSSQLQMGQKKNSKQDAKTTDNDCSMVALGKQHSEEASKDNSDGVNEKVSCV
Chain of 5-hydroxytryptamine receptor 6 (Homo sapiens) (P50406 whole entry): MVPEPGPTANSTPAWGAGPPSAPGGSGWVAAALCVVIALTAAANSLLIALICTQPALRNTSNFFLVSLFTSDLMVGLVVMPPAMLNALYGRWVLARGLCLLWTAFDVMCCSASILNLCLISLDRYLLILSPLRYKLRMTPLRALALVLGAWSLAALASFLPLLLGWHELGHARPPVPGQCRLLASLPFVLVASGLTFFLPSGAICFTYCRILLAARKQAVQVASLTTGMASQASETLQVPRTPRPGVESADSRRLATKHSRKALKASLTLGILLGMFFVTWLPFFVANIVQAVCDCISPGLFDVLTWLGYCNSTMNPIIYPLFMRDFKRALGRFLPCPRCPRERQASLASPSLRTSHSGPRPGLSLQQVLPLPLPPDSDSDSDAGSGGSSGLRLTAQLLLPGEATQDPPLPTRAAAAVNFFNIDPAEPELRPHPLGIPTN
Chain of D(1A) dopamine receptor (Homo sapiens) (P21728 whole entry): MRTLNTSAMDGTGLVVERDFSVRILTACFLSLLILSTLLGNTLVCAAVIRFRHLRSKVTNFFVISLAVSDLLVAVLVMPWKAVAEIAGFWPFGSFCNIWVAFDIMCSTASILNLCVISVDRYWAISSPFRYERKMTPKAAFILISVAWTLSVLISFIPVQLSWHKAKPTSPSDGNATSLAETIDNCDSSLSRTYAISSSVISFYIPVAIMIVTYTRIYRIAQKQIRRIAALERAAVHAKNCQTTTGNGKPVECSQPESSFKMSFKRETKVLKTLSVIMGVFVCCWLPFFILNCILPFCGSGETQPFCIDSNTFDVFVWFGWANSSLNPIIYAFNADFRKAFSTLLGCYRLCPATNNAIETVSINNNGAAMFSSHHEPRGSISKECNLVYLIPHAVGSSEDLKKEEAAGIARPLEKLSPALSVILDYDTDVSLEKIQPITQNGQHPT
Chain of D(2) dopamine receptor (Homo sapiens) (P14416 whole entry): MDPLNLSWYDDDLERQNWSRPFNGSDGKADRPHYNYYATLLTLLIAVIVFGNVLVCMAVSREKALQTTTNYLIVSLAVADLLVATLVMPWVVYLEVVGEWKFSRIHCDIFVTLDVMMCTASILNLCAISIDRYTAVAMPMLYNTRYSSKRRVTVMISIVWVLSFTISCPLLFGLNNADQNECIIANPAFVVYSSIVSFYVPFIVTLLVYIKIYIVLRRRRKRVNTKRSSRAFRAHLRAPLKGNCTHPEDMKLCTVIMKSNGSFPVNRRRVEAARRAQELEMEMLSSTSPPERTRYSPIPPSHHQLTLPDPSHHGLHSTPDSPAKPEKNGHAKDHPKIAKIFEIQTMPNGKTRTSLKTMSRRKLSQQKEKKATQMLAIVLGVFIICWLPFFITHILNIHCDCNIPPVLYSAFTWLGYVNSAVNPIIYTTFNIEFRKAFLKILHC
Chain of 5-hydroxytryptamine receptor 7 (Homo sapiens) (P34969 whole entry): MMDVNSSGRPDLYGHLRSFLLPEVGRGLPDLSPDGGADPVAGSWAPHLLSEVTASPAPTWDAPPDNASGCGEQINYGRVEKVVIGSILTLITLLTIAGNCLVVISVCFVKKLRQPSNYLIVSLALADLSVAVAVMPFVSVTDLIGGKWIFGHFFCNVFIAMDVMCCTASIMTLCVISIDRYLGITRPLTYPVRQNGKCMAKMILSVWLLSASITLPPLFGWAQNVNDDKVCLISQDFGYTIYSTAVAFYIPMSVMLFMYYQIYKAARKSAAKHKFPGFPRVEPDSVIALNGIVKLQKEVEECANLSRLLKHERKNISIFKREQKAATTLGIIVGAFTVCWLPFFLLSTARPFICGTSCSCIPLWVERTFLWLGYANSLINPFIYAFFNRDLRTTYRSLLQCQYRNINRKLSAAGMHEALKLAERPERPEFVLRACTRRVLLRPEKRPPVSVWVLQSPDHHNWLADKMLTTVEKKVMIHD

Compound | logD [2] | Kb [3] [nM] | Ki [4] [nM] | Ki [5] [nM] | Ki [6] [nM] | IC50 [7] [nM] | further results
CN1CCCC(n2nc(Cc3ccc(Cl)cc3)c3ccccc3c2=O)CC1 (stereo unspecified) [AZELASTINE] | 2.3 |  |  |  |  |  | bioavailability [1]: 40%
CCCNC(=O)CCCN1CCC[C@@H]1Cn1nc(Cc2ccc(Cl)cc2)c2ccccc2c1=O | 3.3 | 0.158 | 5.01 | 10 | 31.6 | 1.58 | 
CCC(=O)NCCN1CCC[C@@H]1Cn1nc(Cc2ccc(Cl)cc2)c2ccccc2c1=O | 3.4 | 0.251 | 0.631 | 15.8 | 15.8 | 200 | 
COCCCC(=O)NCCN1CCC[C@@H]1Cn1nc(Cc2ccc(Cl)cc2)c2ccccc2c1=O.Cl |  |  |  |  |  |  | Time [8]: <48 h; Drug metabolism [9]: Metabolite_Detected; CLint scaled [10]: > 50 mL/min/g; Drug metabolism [11]: 12 mL/min/g; Drug metabolism [12]: 25 mL/min/g; Drug metabolism [13]: 50 mL/min/g; Drug metabolism [14]: 50 mL/min/g; Fa [15]: 3%; bioavailability [16]: < 3%; dose excreted [17]: < 3%; dose excreted [18]: < 3%
COCCCC(=O)NCCN1CCC[C@@H]1Cn1nc(Cc2ccc(Cl)cc2)c2ccccc2c1=O |  |  |  |  |  |  | Activity [19]: Active; inhibition [20]: > 50%; inhibition [21]: > 50%; inhibition [22]: > 50%; inhibition [23]: > 50%; inhibition [24]: > 50%
COCCCC(=O)NCCN1CCC[C@@H]1Cn1nc(Cc2ccc(Cl)cc2)c2ccccc2c1=O.O=C(O)C(F)(F)F | 3.5 |  |  |  |  |  | Time [8]: <48 h; half-life [25]: 30 min; half-life [26]: 12 min; Vdss [27]: 0.7 L/kg; Vdss [28]: 1.1 L/kg; Drug uptake [29]: 121 ng/g; Kp at 5 min [30]: 0.18
COCCNC(=O)CCCN1CCC[C@@H]1Cn1nc(Cc2ccc(Cl)cc2)c2ccccc2c1=O | 2.5 | 0.501 | 0.794 | 6.31 | 10 | 39.8 | 
COCCCC(=O)N(C)CCN1CCC[C@@H]1Cn1nc(Cc2ccc(Cl)cc2)c2ccccc2c1=O | 3.5 | 0.1 | 3.16 | 31.6 | 126 | 398 | 
CCCC(=O)NCCN1CCC[C@@H]1Cn1nc(Cc2ccc(Cl)cc2)c2ccccc2c1=O | 3.7 | 0.631 | 0.794 | 31.6 | 79.4 | 63.1 | 
O=C(NCCN1CCC[C@@H]1Cn1nc(Cc2ccc(Cl)cc2)c2ccccc2c1=O)C1CCCC1 | 3.9 | 0.316 | 3.98 | 79.4 | 79.4 | 50.1 | 
CC(C)C(=O)NCCN1CCC[C@@H]1Cn1nc(Cc2ccc(Cl)cc2)c2ccccc2c1=O | 3.2 | 0.132 | 3.98 | 3.98 | 63.1 | 398 | 
O=C(NCCN1CCC[C@@H]1Cn1nc(Cc2ccc(Cl)cc2)c2ccccc2c1=O)C1CCOCC1 | 3.3 | 0.794 | 10 | 200 |  | 794 | 
COCC(=O)NCCN1CCC[C@@H]1Cn1nc(Cc2ccc(Cl)cc2)c2ccccc2c1=O | 3.1 | 0.2 | 1.26 | 50.1 | 31.6 | 200 | 
COCCC(=O)NCCN1CCC[C@@H]1Cn1nc(Cc2ccc(Cl)cc2)c2ccccc2c1=O | 3.2 | 0.501 | 0.794 | 7.94 | 63.1 | 398 | 
